# Source: ChEMBL document CHEMBL3351265
# Active and inactive are the calls of the source. The calls are words filed in the database; no cut-off is given here.
# Columns and labels:
# DB [1] = assay: Reduction in EZH2 protein expression in human DB cells at 7.5 to 30 uM after 72 hrs by Western blot analysis; format: functional, cell-based
# Summary of the method: (§1)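 DB (mutant EZH2) or Toledo (wild-type EZH2) DLBCL cells treated with compound for 72 h; lysed in RIPA buffer; 30 μg total protein resolved by SDS-PAGE, blotted to PVDF, probed for EZH2, EED, SUZ12 or H3K27me3 with HRP secondary and chemiluminescent detection; total histone H3 as loading control; 10 μM EPZ005687 as reference inhibitor.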
# [2] = Reduction in EZH2 protein expression in human Toledo cells at 2 to 8 uM after 72 hrs by Western blot analysis; format: functional, cell-based; summary of the method: as §1
# [3] = Reduction in EED protein expression in human Toledo cells at 2 to 8 uM after 72 hrs by Western blot analysis; format: functional, cell-based; summary of the method: as §1
# DB [4] = assay: Reduction in SUZ12 protein expression in human DB cells at 7.5 to 30 uM after 72 hrs by Western blot analysis; format: functional, cell-based; summary of the method: as §1
# [5] = Reduction in SUZ12 protein expression in human Toledo cells at 2 to 8 uM after 72 hrs by Western blot analysis; format: functional, cell-based; summary of the method: as §1
# DB [6] = assay: Reduction in EED protein expression in human DB cells at 7.5 to 30 uM after 72 hrs by Western blot analysis; format: functional, cell-based; summary of the method: as §1
# [7] = Reduction in EED protein expression in human Toledo cells at 10 uM after 72 hrs by Western blot analysis; format: functional, cell-based; summary of the method: as §1
# [8] = Reduction in SUZ12 protein expression in human Toledo cells at 10 uM after 72 hrs by Western blot analysis; format: functional, cell-based; summary of the method: as §1
# [9] = Reduction in EZH2 protein expression in human Toledo cells at 10 uM after 72 hrs by Western blot analysis; format: functional, cell-based; summary of the method: as §1
# DB [10] = assay: Reduction in EZH2 protein expression in human DB cells at 10 uM after 72 hrs by Western blot analysis; format: functional, cell-based; summary of the method: as §1
# DB [11] = assay: Reduction in EED protein expression in human DB cells at 10 uM after 72 hrs by Western blot analysis; format: functional, cell-based; summary of the method: as §1
# DB [12] = assay: Reduction in SUZ12 protein expression in human DB cells at 10 uM after 72 hrs by Western blot analysis; format: functional, cell-based; summary of the method: as §1
# [13] = Reduction in SUZ12 protein expression in human Toledo cells after 72 hrs by Western blot analysis; format: functional, cell-based; summary of the method: as §1
# [14] = tested on: Polycomb protein EED (Homo sapiens), O75530 [V112E]; conditions: 200 uM
# DB [15] = assay: Antiproliferative activity against shRNA-treated human DB cells at 2.5 to 15 uM after 3 days by Alamar blue assay; format: functional, cell-based
# Summary of the method: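 DB cells transduced with lentiviral pSICOR shRNA (mock, shEED or shEZH2); 5000 cells per well in serum-containing medium with compound, triplicate cultures; 3 days incubation; alamar blue added, plates incubated at 37 °C and read at 560 nm.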
# [16] = Reduction in EED protein expression in human Toledo cells after 72 hrs by Western blot analysis; format: functional, cell-based; summary of the method: as §1
# SU-DHL-6 [17] = assay: Antiproliferative activity against human SU-DHL6 cells after 7 days by CCK-8 assay; format: functional, cell-based
# Summary of the method: (§2)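 DLBCL lines from ATCC grown in RPMI 1640 with 10% FBS and Pen/Strep; 1−2 × 10^4 cells per well seeded in serum-containing medium with compound, triplicate cultures; 7 days incubation; viability by CCK-8 absorbance at 450 nm (600 nm reference), expressed as percentage of absorbance relative to control cells.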
# [18] = tested on: Polycomb protein EED (Homo sapiens), O75530 [L123E]; conditions: 200 uM
# Toledo [19] = assay: Antiproliferative activity against human Toledo cells at 5 uM after 72 hrs by flow cytometry in presence of 5 uM EPZ005687
# Pfeiffer [20] = assay: Antiproliferative activity against human Pfeiffer cells at 5 uM after 7 days by CCK-8 assay in presence of 5 uM EPZ005687; format: functional, cell-based
# DB [21] = assay: Reduction in EZH2 protein expression in human DB cells after 72 hrs by Western blot analysis; format: functional, cell-based; summary of the method: as §1
# SUD4 [22] = assay: Antiproliferative activity against human SU-DHL4 cells at 5 uM after 7 days by CCK-8 assay in presence of 5 uM EPZ005687; format: functional, cell-based
# [23] = tested on: Polycomb protein EED (Homo sapiens), O75530 [L246E]; conditions: 200 uM
# SU-DHL-6 [24] = assay: Antiproliferative activity against human SU-DHL6 cells after 7 days by CCK8 assay
# SUD4 [25] = assay: Antiproliferative activity against human SU-DHL4 cells after 7 days by CCK-8 assay; format: functional, cell-based; summary of the method: as §2
# Toledo [26] = assay: Antiproliferative activity against human Toledo cells after 7 days by CCK-8 assay; format: functional, cell-based; summary of the method: as §2
# [27] = target: Polycomb protein EED (Homo sapiens) (UniProt O75530)
# SUD4 [28] = assay: Antiproliferative activity against human SU-DHL4 cells after 7 days by CCK8 assay
# DB [29] = assay: Reduction in EED protein expression in human DB cells after 72 hrs by Western blot analysis; format: functional, cell-based; summary of the method: as §1
# [30] = tested on: Polycomb protein EED (Homo sapiens), O75530 [L353A]; conditions: 200 uM
# DB [31] = assay: Antiproliferative activity against human DB cells after 72 h by flow cytometry in presence of EPZ005687
# [32] = target: Polycomb protein EED (Homo sapiens) (UniProt O75530); remark: listed apart in the source
# [33] = Reduction in EZH2 protein expression in human Toledo cells after 72 hrs by Western blot analysis; format: functional, cell-based; summary of the method: as §1
# Toledo [34] = assay: Antiproliferative activity against human Toledo cells by flow cytometry
# SU-DHL-6 [35] = assay: Antiproliferative activity against human SU-DHL6 cells at 5 uM after 7 days by CCK-8 assay in presence of 5 uM EPZ005687; format: functional, cell-based
# [36] = target: Polycomb protein EED (Homo sapiens) (UniProt O75530); remark: listed apart in the source
# DB [37] = assay: Antiproliferative activity against human DB cells at 5 uM after 72 hrs by flow cytometry in presence of 5 uM EPZ005687
# Pfeiffer [38] = assay: Antiproliferative activity against human Pfeiffer cells after 7 days by CCK8 assay
# [39] = target: Polycomb protein EED (Homo sapiens) (UniProt O75530); remark: listed apart in the source
# [40] = target: Polycomb protein EED (Homo sapiens) (UniProt O75530); remark: listed apart in the source
# DB [41] = assay: Reduction in SUZ12 protein expression in human DB cells after 72 hrs by Western blot analysis; format: functional, cell-based; summary of the method: as §1
# Pfeiffer [42] = assay: Antiproliferative activity against human Pfeiffer cells after 7 days by CCK-8 assay; format: functional, cell-based; summary of the method: as §2
# [43] = tested on: Polycomb protein EED (Homo sapiens), O75530 [L315D]; conditions: 200 uM
# DB [44] = assay: Antiproliferative activity against human DB cells after 7 days by CCK-8 assay; format: functional, cell-based; summary of the method: as §2
# [45] = tested on: Polycomb protein EED (Homo sapiens), O75530 [F356Y]; conditions: 200 uM
# Sequence of Polycomb protein EED (Homo sapiens), O75530 [F356Y] (O75530 whole entry F356Y): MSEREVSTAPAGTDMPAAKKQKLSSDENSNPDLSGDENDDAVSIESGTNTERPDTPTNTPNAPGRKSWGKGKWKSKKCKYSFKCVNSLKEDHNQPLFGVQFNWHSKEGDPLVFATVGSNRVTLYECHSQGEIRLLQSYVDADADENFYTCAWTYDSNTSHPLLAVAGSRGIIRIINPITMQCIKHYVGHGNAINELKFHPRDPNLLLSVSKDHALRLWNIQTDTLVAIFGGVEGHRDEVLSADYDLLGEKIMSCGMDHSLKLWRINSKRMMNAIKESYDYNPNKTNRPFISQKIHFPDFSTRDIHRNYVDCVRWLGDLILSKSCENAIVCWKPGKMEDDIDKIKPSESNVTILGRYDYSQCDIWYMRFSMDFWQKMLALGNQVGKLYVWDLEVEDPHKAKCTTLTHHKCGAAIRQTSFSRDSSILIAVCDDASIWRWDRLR
# Sequence of Polycomb protein EED (Homo sapiens) (O75530 2-441 limits assumed): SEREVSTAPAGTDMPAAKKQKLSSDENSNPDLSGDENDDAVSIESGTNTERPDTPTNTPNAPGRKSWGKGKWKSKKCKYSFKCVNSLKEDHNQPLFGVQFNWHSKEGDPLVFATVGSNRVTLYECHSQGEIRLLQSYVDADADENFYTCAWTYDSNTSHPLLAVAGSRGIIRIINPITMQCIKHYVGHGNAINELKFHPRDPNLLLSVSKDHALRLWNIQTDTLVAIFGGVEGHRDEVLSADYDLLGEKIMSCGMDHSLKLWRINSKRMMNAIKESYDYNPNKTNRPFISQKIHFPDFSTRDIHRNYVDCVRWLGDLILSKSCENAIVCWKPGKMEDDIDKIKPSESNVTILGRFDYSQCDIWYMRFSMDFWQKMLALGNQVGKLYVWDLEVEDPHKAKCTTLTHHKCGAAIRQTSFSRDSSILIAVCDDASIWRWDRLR
# Sequence of Polycomb protein EED (Homo sapiens), O75530 [L246E] (O75530 whole entry L246E): as the sequence (O75530 whole entry F356Y) above, with L246E, Y356F counted along it
# Sequence of Polycomb protein EED (Homo sapiens), O75530 [L315D] (O75530 whole entry L315D): as the sequence (O75530 whole entry F356Y) above, with L315D, Y356F counted along it
# Sequence of Polycomb protein EED (Homo sapiens), O75530 [V112E] (O75530 whole entry V112E): as the sequence (O75530 whole entry F356Y) above, with V112E, Y356F counted along it
# Sequence of Polycomb protein EED (Homo sapiens), O75530 [L123E] (O75530 whole entry L123E): as the sequence (O75530 whole entry F356Y) above, with L123E, Y356F counted along it
# Sequence of Polycomb protein EED (Homo sapiens), O75530 [L353A] (O75530 whole entry L353A): as the sequence (O75530 whole entry F356Y) above, with L353A, Y356F counted along it
smiles,measurement,setting,value
COc1cccc2c1C(=O)c1c(O)c3c(c(O)c1C2=O)C[C@@](O)(C(=O)CO)C[C@@H]3O[C@H]1C[C@H](N)[C@H](O)[C@H](C)O1,Activity,DB [1],inactive
same,Activity,[2],inactive
same,Activity,[3],inactive
same,Activity,DB [4],inactive
same,Activity,[5],inactive
same,Activity,DB [6],inactive
Cc1cc(C)c(CNC(=O)c2cc(-c3ccc(CN4CCOCC4)cc3)cc3c2cnn3C2CCCC2)c(=O)[nH]1,Activity,[7],inactive
same,Activity,[8],inactive
same,Activity,[9],inactive
same,Activity,DB [10],inactive
same,Activity,DB [11],inactive
same,Activity,DB [12],inactive
COc1ccc(CCN2CCC(Nc3nc4ccccc4n3Cc3ccc(F)cc3)CC2)cc1,Activity,[13],Active
same,Tm,[14],38.2 °C
same,Activity,DB [15],inactive
same,Activity,[16],Active
same,Activity,SU-DHL-6 [17],Active
same,Tm,[18],38.2 °C
same,Activity,Toledo [19],Active
same,Activity,Pfeiffer [20],Active
same,Activity,DB [21],Active
same,Activity,SUD4 [22],Active
same,Tm,[23],38.1 °C
same,Activity,SU-DHL-6 [24],Active
same,Activity,SUD4 [25],Active
same,Activity,Toledo [26],Active
same,ΔTm,[27],3.44 °C
same,Activity,SUD4 [28],Active
same,Activity,DB [29],Active
same,Tm,[30],38.2 °C
same,Activity,DB [31],Active
same,ΔTm,[32],2 °C
same,Activity,[33],Active
same,Activity,Toledo [34],Active
same,Activity,SU-DHL-6 [35],Active
same,ΔTm,[36],1.64 °C
same,Activity,DB [37],Active
same,Activity,Pfeiffer [38],Active
same,ΔTm,[39],4.29 °C
same,ΔTm,[40],4.08 °C
same,Activity,DB [41],Active
same,Activity,Pfeiffer [42],Active
same,Tm,[43],38.1 °C
same,Activity,DB [44],Active
same,Tm,[45],38.2 °C
